Measured values reported in PMC6531791 (Molecular Metabolism, 2019).

Assays:
Type in all cases: in vivo, mouse
[1] = test system: SN DA neurons (TH+); test: In situ detection of ROS with dihydroethidium; details: following MPTP exposure, with or without Dln101 pre-treatment; n = 4–6 per group
Summary of the method: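 Dihydroethidium, 200 μl of a 1 mg/ml stock in 1% DMSO, was injected into the tail vein. Mice were perfused 3 h later. Midbrain sections were co-immunostained for TH. DHE fluorescence intensity was quantified in TH+ cells, n = 4–6 per group.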

[2] = test system: microglia in SN; test: Microglia immunostaining with IBA-1 antibody in SN; details: after MPTP exposure, with or without Dln101 pre-treatment
Summary of the method: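 Sections were blocked in 5% normal goat serum, 1% BSA, 0.1% glycine and 0.1% L-lysine. Rabbit polyclonal anti-IBA-1 (1:3000) was applied overnight at 4 °C, then a biotinylated secondary with ABC/DAB or avidin-Alexa 488. TH was co-stained.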

[3] = test system: SN DA neuron mitochondria; test: Electron microscopy analysis of mitochondrial morphology in SN DA neurons; details: for Mitochondrial average area in SN DA cells / Mitochondrial cytoplasmic coverage: WT mice; for Mitochondrial average area in SN DA cells: vehicle = 0.143 ± 0.004, n = 102–473 per group; for Mitochondrial cytoplasmic coverage: vehicle = 9.94% ± 1.1; for average mitochondrial area in SN DA cells / mitochondrial coverage of cytoplasmic area / mitochondrial units per cell: iCre-DAT MFN2KO animals; for average mitochondrial area in SN DA cells: untreated KO = 0.163 ± 0.005; for mitochondrial coverage of cytoplasmic area: untreated KO = 9.35% ± 0.56; for mitochondrial units per cell: untreated KO = 80 ± 12
Summary of the method: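 Mice got test peptide (15 nmoles) or saline s.c. daily for 10 days, 15 min before dark onset. […] Perfusion: ice-cold saline, then 4% PFA/15% picric acid/0.1% glutaraldehyde in 0.1M PB. Sections were freeze-thawed and immunolabelled. Mitochondria required visible cristae and a double membrane. Coverage = summed mitochondrial area / (cell − nucleus area), %.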

[4] = Accelerating rotarod test, MPTP model; details: WT mice; MPTP after saline, ghrelin or Dln101 pre-treatment; vehicle = 88.9 ± 6.4; mean ± SEM, n = 5–11 per group
[5] = 1 day after MPTP (15 mg/kg), alone or after Dln101 pre-treatment

CN1CC=C(c2ccccc2)CC1 [MPTP, 1-methyl-4-phenyl-1,2,5,6 tetrahydropyridine]
increase in ROS production in SN DA neurons (DHE fluorescence) [1]: 7.46 fold
microglial morphology / activation in SN (IBA1 immunostaining) [2]: microglial activation
Mitochondrial average area in SN DA cells ([3]; 4 h after MPTP (15 mg/kg)): 0.112 ± 0.006 μm^2
Mitochondrial cytoplasmic coverage ([3]; 4 h after MPTP (15 mg/kg)): 8.66% ± 0.68
Mitochondrial average area in SN DA cells [3, 5]: 0.176 ± 0.006 μm^2
Mitochondrial cytoplasmic coverage [3, 5]: 6.144% ± 0.51
average mitochondrial area in SN DA cells ([3]; 4h after MPTP, n = 421–1456): 0.179 ± 0.004
mitochondrial coverage of cytoplasmic area ([3]; 4h after MPTP): 10.22 ± 0.69%
mitochondrial units per cell ([3]; 4h after MPTP): 52 ± 6
average mitochondrial area in SN DA cells ([3]; 3days after MPTP): 0.287 ± 0.006
mitochondrial coverage of cytoplasmic area ([3]; 3days after MPTP): 23.32 ± 4.21%
mitochondrial units per cell ([3]; 3days after MPTP): 29 ± 3
Latency to fall from the rotarod [4]: 51.0 ± 5.0 s
